Results published in article PMC8887543 (Nucleic Acids Research, 2022).

How the values were obtained:
[1] = test system: G4-DNA (c-MYC promoter, telomeric) versus other nucleic acids; assay: Selectivity screening by induced fluorescence with 20 nucleic acids; type: binding; conditions: 5 μM ligand, 18 μM nucleic acid, Tris–HCl pH 7.4, 60 mM KCl
In short: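 For induced-fluorescence selectivity, the test compound (5 μM) was mixed with each nucleic acid (18 μM) in 10 mM Tris–HCl (pH 7.4) with 60 mM KCl. Emission was recorded on a fluorescence spectrometer against compound alone without DNA. Samples were also viewed under 302 nm UV illumination.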

MCF-7 cells = assay: BRACO19 displacement in stained cells, confocal imaging; type: cell-based, human; conditions: ligand 5 μM, BRACO19 0–15 μM
In short: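 MCF-7 cells were stained with the test compound (5 μM) plus increasing BRACO19 (0–15 μM) for displacement. Images were taken by laser-scanning confocal microscopy with 488 nm excitation. A parallel solution assay followed fluorescence of the compound (5 μM) bound to nucleic acid under the same BRACO19 range.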

[2] = test system: dT21 (DNA, single strand) TTTTTTTTTTTTTTTTTTTTT; assay: fluorescence light-up; conditions: 60 mM KCl; 10 mM Tris-HCl, pH 7.4

Compound: CN1C(=Cc2cc[n+](C)c3ccccc23)Sc2ccccc21 [TO, thiazole orange]
- Selectivity toward G4-DNA structures by induced fluorescence [1]: non-selective
- Fluorescence change in stained cells after BRACO19 treatment (MCF-7 cells): not obvious
- binding [2]: weak
